# Test results reported in ChEMBL document CHEMBL3580567 (J Med Chem, 2015).
# Active and inactive are the calls of the source. No cut-off for these calls is given here.
# Tests used:
# [1] = biological target: T1, Peroxisome proliferator-activated receptor gamma (Homo sapiens) (UniProt P37231); assay: Binding affinity to PPARgamma (unknown origin) at 10 uM
# T1 sequence (whole entry): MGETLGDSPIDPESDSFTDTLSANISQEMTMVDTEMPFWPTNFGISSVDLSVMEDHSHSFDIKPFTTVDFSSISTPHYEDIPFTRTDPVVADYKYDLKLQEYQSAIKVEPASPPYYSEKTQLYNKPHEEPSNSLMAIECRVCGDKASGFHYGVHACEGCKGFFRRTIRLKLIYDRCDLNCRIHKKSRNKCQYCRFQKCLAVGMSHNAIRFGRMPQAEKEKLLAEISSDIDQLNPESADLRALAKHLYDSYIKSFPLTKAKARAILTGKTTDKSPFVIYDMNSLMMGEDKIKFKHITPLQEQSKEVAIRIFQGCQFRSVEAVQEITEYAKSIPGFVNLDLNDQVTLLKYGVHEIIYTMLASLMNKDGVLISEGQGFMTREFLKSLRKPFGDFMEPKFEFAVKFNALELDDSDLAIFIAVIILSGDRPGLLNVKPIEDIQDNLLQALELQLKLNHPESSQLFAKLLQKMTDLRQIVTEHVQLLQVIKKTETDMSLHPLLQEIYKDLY
# [2] = biological target: T2, 5-hydroxytryptamine receptor 1A (Homo sapiens) (UniProt P08908); assay: Binding affinity to 5HT-1A receptor (unknown origin) at 10 uM
# T2 sequence (whole entry): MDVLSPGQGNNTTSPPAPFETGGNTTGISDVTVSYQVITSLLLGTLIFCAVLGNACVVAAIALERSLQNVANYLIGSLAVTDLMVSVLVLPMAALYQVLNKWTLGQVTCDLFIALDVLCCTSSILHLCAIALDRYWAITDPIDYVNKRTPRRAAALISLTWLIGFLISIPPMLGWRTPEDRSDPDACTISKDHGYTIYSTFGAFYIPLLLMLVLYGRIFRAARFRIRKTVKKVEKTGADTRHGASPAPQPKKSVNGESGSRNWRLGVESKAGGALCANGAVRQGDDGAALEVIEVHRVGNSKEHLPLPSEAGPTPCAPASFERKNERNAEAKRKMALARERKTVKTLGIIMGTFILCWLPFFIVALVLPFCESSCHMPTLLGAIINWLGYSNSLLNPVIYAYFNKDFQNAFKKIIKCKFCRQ
# Homo sapiens = species on record: Homo sapiens; assay: Selectivity ratio of Ki for human melatonin receptor-1 to Ki for human melatonin receptor-2
# [3] = biological target: T3, Melatonin receptor type 1B (Homo sapiens) (UniProt P49286); assay: Agonist activity at human melatonin receptor-2 transfected in CHO cell membranes after 1 hr by GTPgammaS binding assay relative to melatonin; format: functional
# T3 sequence (whole entry): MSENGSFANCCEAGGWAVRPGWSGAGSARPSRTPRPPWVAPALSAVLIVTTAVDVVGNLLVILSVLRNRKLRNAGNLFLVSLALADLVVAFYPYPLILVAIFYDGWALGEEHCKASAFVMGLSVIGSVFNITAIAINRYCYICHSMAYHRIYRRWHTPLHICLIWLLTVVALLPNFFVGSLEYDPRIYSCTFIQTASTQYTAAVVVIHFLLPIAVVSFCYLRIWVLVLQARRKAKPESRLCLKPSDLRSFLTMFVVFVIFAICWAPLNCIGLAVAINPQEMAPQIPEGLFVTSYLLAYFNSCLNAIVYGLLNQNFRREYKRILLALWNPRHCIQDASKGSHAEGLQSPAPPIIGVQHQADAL
# Procedure, shortened: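 CHO membranes (20 µg/mL) stably expressing human MT1 or MT2 in 20 mM HEPES pH 7.4, 100 mM NaCl, 3 µM GDP, 3 mM MgCl2, 20 µg/mL saponin. Incubated with 0.2 nM [35S]GTPγS for 1 h at rt, then filtered. Non-specific binding defined with 10 µM GTPγS. Seven concentrations in duplicate; EC50 and Emax fitted.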
# [4] = biological target: T4, Retinoic acid receptor alpha (Homo sapiens) (UniProt P10276); assay: Binding affinity to RARalpha (unknown origin) at 10 uM
# T4 sequence (whole entry): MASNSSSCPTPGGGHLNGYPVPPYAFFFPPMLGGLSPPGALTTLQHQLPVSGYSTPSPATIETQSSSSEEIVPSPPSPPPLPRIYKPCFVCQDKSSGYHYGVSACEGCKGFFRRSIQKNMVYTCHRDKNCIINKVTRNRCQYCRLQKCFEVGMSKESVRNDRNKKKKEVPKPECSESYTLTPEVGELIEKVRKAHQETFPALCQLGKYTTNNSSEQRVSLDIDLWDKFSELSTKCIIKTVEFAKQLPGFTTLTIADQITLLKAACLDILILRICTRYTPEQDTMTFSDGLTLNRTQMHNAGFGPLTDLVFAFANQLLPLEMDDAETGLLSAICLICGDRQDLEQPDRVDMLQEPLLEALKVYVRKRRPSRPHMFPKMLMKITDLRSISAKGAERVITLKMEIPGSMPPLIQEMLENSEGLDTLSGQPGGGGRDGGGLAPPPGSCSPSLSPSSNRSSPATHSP
smiles,measurement,setting,value
COc1ccc2[nH]cc(CCc3nnc(C)o3)c2c1,Activity,[1],inactive
same,Activity,[2],inactive
same,Ratio Ki,Homo sapiens,3.6
same,Emax,[3],32%
same,Activity,[4],inactive
